Screens as filed in PubChem BioAssay.
MEKK2wt PB1 HTS: raises or lowers MEK5 binding to wildtype human MEKK2 PB1 domain; Q9Y2U5; bead flow cytometry, Alexa488-MEK5 binding to MEKK2 WT; actives lie on both sides; binding response (% of control), % at 10 µM; hit rate 1.1% among 290,000; AID 1531; in the data active = binding response below about 67% or above about 130%
ABCG2 inh: inhibitors of human ABCG2 transporter, ABCB1 counter-screen; Q9UNQ0; IgMXP3 cells, JC-1 efflux, flow cytometry; inhibition, % at 6.6 µM; hit rate 0.1% among 190,000;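 active = inhibition above 80%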
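Test system: ABCG2 IgMXP3 and barcoded ABCB1 CCRF-Adr cell mix; Schedule: cells with compound and JC-1, 10 min at 25 °C, rotating, no wash; Technique: flow cytometry of retained JC-1 fluorescence; Measure: % inhibition of efflux relative to nicardipine and DMSO; Controls: nicardipine high and DMSO low controls.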
MEKK3 PB1 HTS: modulators (inhibitors or enhancers) of MEK5 binding to human MEKK3 PB1 domain | Q99759 | bead-based flow cytometry, Alexa488-MEK5 binding to MEKK3; actives lie on both sides; 0 = blocked by unlabeled MEK5, 100 = vehicle | hit rate 1.4% among 290,000 | binding response (% of control), % at 10 µM;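 active = binding response more than 3 SD above or below the average of its plate-row segment, actives on both sides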;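 also: Alexa488 bead fluorescence after subtracting the streptavidin-only scavenger bead signal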
Target sequence (Q99759 whole entry, looked up, the tested form may be a part): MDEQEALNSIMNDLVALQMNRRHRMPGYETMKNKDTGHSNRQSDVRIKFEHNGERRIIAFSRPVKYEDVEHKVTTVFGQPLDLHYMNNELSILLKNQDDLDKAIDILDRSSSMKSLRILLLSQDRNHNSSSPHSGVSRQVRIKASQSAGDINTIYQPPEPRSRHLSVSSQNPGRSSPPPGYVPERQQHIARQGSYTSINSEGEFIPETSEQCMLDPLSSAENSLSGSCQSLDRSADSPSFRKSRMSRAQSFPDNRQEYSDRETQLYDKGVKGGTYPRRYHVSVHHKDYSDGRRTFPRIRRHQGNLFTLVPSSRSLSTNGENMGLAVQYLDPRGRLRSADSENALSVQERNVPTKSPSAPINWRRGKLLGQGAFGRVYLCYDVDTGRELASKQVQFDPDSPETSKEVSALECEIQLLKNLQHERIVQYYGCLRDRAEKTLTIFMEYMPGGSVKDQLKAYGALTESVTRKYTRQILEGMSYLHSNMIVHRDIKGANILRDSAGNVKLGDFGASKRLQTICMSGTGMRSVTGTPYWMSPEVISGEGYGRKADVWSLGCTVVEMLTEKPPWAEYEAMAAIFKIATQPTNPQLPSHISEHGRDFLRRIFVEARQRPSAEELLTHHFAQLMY
ABCB1 block: human ABCB1 inhibition, ABCG2 as counter-screen | P08183 | CCRF-Adr cells, JC-1 efflux, flow cytometry | inhibition, % at 6.6 µM | hit rate 0.067% among 190,000 | AID 1326; in the data active = inhibition above about 40%;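 also: higher value means more JC-1 retained so stronger ABCB1 efflux block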
MEKK2mut PB1 HTS: signal of MEK5 binding to mutant human MEKK2 PB1 domain; bead flow cytometry, Alexa488-MEK5 binding to MEKK2 mutant; percent response, % at 10 µM; hit rate 0.35% among 290,000; AID 1530; in the data active = percent response above about 24%, passing the limit was not always enough
MEKK2wt confirm: raises or lowers MEK5 binding to wildtype human MEKK2, retest | shares compounds with MEKK3 PB1 HTS | bead flow cytometry, Alexa488-MEK5 binding to MEKK2 WT; actives lie on both sides | binding response (% of control), % at 10 µM | hit rate 2.4% among 5,900; in the data active = binding response below about 16% or above about 210%; inactive = in between
MEKK2mut-MEK5: signal of MEK5 binding to mutant human MEKK2, retest. bead flow cytometry, Alexa488-MEK5 binding to MEKK2 mutant. AID 1893. percent response, % at 10 µM. shares compounds with MEKK3 PB1 HTS. hit rate 2% among 5,900; in the data active = percent response mostly above about 71%, no sharp cut-off; inactive = mostly below about 38%;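 also: higher means compound restores mutant binding toward wildtype level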
MEKK3 confirm: confirmation of inhibitors of MEK5 binding to human MEKK3. bead flow cytometry, Alexa488-MEK5 binding to MEKK3; stronger effect = lower value. binding response (% of control), % at 10 µM. hit rate 1.8% among 5,900. shares compounds with MEKK3 PB1 HTS;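 active = binding response below 72% of control, or above a set upper limit, though filed actives all read lower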
A number is an active result; [ ] = dose if it differs, or a comment. A selection: hits, their analogues and other compounds. The true share with any hit is near 2.3%.

Results for COCCN(CC(=O)NCc1ccc(F)cc1)C(=O)CCC(=O)Nc1ccccn1 ?
MEKK2wt PB1 HTS: inactive; ABCG2 inh: inactive; MEKK3 PB1 HTS: 81[inhibitor]; ABCB1 block: inactive; MEKK2mut PB1 HTS: inactive; MEKK2wt confirm: inactive; MEKK2mut-MEK5: inactive; MEKK3 confirm: inactive

How did Cc1ccc2nc(N(CCCN(C)C)C(=O)c3ccc4ncsc4c3)sc2c1 do in these assays?
MEKK2wt PB1 HTS: inactive; MEKK3 PB1 HTS: inactive; MEKK2mut PB1 HTS: inactive

How did O=C(O)CCc1ccc(S(=O)(=O)Nc2ccc(OCc3ccccc3)cc2)cc1 do in these assays?
MEKK2wt PB1 HTS: inactive; MEKK3 PB1 HTS: inactive; MEKK2mut PB1 HTS: inactive

What do the screens show for `Cc1cc(C)cc(NC(=O)CSc2ccc(-c3ccco3)nn2)c1`?
MEKK2wt PB1 HTS: inactive; ABCG2 inh: inactive; MEKK3 PB1 HTS: inactive; ABCB1 block: inactive; MEKK2mut PB1 HTS: inactive

What do the screens show for `COc1cccc(C(=O)N2CCCC(Nc3ccc(C)c(C)c3)C2)c1` (configuration not stated)?
MEKK2wt PB1 HTS: inactive; MEKK3 PB1 HTS: inactive; MEKK2mut PB1 HTS: inactive

How did O=C(O)c1cccc(C(=O)O)c1Br do in these assays?
MEKK2wt PB1 HTS: 152; MEKK3 PB1 HTS: inactive; MEKK2mut PB1 HTS: inactive; MEKK2wt confirm: inactive; MEKK2mut-MEK5: inactive; MEKK3 confirm: inactive

What do the screens show for `O=C(O)c1cc(-c2ccc(-c3ccc(F)cc3)o2)nc2ccccc12`?
MEKK2wt PB1 HTS: inactive; MEKK3 PB1 HTS: inactive; MEKK2mut PB1 HTS: inactive

How did O=C(Nc1ccccc1F)C(=O)c1cn(CC(=O)N2CCCCC2)c2ccccc12 do in these assays?
MEKK2wt PB1 HTS: inactive; ABCG2 inh: inactive; MEKK3 PB1 HTS: 44[inhibitor]; ABCB1 block: inactive; MEKK2mut PB1 HTS: inactive; MEKK2wt confirm: inactive; MEKK2mut-MEK5: inactive; MEKK3 confirm: inactive

How did CC1CCc2sc(C(=O)N=Nc3c(O)[nH]c4ccccc34)cc2C1 (configuration not stated) do in these assays?
MEKK2wt PB1 HTS: inactive; ABCG2 inh: inactive; MEKK3 PB1 HTS: 130.0; ABCB1 block: inactive; MEKK2mut PB1 HTS: inactive; MEKK2wt confirm: inactive; MEKK2mut-MEK5: inactive; MEKK3 confirm: inactive

What do the screens show for `Cc1cc(NC(=O)c2sc(Nc3cccc(C(F)(F)F)c3)nc2N)no1`?
MEKK2wt PB1 HTS: inactive; ABCG2 inh: inactive; MEKK3 PB1 HTS: 140; ABCB1 block: inactive; MEKK2mut PB1 HTS: inactive; MEKK2wt confirm: inactive; MEKK2mut-MEK5: inactive; MEKK3 confirm: inactive

What do the screens show for `CCN1C(=O)C2C(c3ccc(O)c(OC)c3)NC(C)(C(=O)OC)C2C1=O` (configuration not stated)?
MEKK2wt PB1 HTS: inactive; ABCG2 inh: inactive; MEKK3 PB1 HTS: inactive; ABCB1 block: inactive; MEKK2mut PB1 HTS: inactive

Results for COCCNC(=O)C(OC(=O)c1ccco1)c1ccccc1OC (configuration not stated) ?
MEKK2wt PB1 HTS: inactive; ABCG2 inh: inactive; MEKK3 PB1 HTS: 123; ABCB1 block: inactive; MEKK2mut PB1 HTS: inactive; MEKK2wt confirm: inactive; MEKK2mut-MEK5: inactive; MEKK3 confirm: inactive

Results for CCCCCc1cc(=O)oc2c(C(CCN3CCCC3)c3ccc(N(C)C)cc3)c(OC)cc(OC)c12 (configuration not stated) ?
MEKK2wt PB1 HTS: 151; MEKK3 PB1 HTS: inactive; MEKK2mut PB1 HTS: 42; MEKK2wt confirm: inactive; MEKK2mut-MEK5: 83; MEKK3 confirm: inactive

What do the screens show for `COc1ccc(N2C(=O)/C(=C/c3cccs3)NC2=S)cc1`?
MEKK2wt PB1 HTS: inactive; ABCG2 inh: inactive; MEKK3 PB1 HTS: 141.0; ABCB1 block: inactive; MEKK2mut PB1 HTS: inactive; MEKK2wt confirm: inactive; MEKK2mut-MEK5: inactive; MEKK3 confirm: inactive

How did COc1ccc(OCC(=O)Nc2ccccc2OC(F)F)cc1 do in these assays?
MEKK2wt PB1 HTS: inactive; ABCG2 inh: inactive; MEKK3 PB1 HTS: 122; ABCB1 block: inactive; MEKK2mut PB1 HTS: inactive; MEKK2wt confirm: inactive; MEKK2mut-MEK5: inactive; MEKK3 confirm: inactive

How did CCc1nnc(NS(=O)(=O)c2ccc(N=Cc3c(C)[nH]n(-c4ccc(C)c(C)c4)c3=O)cc2)s1 do in these assays?
MEKK2wt PB1 HTS: inactive; ABCG2 inh: inactive; MEKK3 PB1 HTS: 160; ABCB1 block: inactive; MEKK2mut PB1 HTS: inactive; MEKK2wt confirm: inactive; MEKK2mut-MEK5: inactive; MEKK3 confirm: inactive

How did CC1CN(C(=O)/C=C/c2ccc(SC(F)F)cc2)CC(C)O1 (configuration not stated) do in these assays?
MEKK2wt PB1 HTS: inactive; MEKK3 PB1 HTS: inactive; MEKK2mut PB1 HTS: inactive

Results for O=S1(=O)CC(O)C(Nc2ccccc2)C1 (configuration not stated) ?
MEKK2wt PB1 HTS: inactive; ABCG2 inh: inactive; MEKK3 PB1 HTS: inactive; ABCB1 block: inactive; MEKK2mut PB1 HTS: inactive

Results for Cc1ccc(CCN2CC(C(=O)NCCCN3CCCCCC3)CC2=O)cc1 (configuration not stated) ?
MEKK2wt PB1 HTS: 138.0; ABCG2 inh: inactive; MEKK3 PB1 HTS: inactive; ABCB1 block: inactive; MEKK2mut PB1 HTS: inactive; MEKK2wt confirm: inactive; MEKK2mut-MEK5: inactive; MEKK3 confirm: inactive

Results for CCc1cc(=O)oc2cc(C)cc(OCC(=O)C(C)(C)C)c12 ?
MEKK2wt PB1 HTS: inactive; ABCG2 inh: inactive; MEKK3 PB1 HTS: 72.0[inhibitor]; ABCB1 block: inactive; MEKK2mut PB1 HTS: inactive; MEKK2wt confirm: inactive; MEKK2mut-MEK5: inactive; MEKK3 confirm: inactive

What do the screens show for `COc1cc(SC)ccc1C(=O)OCC(=O)N1CCCC1`?
MEKK2wt PB1 HTS: inactive; MEKK3 PB1 HTS: inactive; MEKK2mut PB1 HTS: inactive

How did Cc1cc(C)nc(-n2ncc3c2CC(c2ccccc2C)CC3=O)n1 (configuration not stated) do in these assays?
MEKK2wt PB1 HTS: inactive; ABCG2 inh: inactive; MEKK3 PB1 HTS: 137; ABCB1 block: inactive; MEKK2mut PB1 HTS: inactive; MEKK2wt confirm: inactive; MEKK2mut-MEK5: inactive; MEKK3 confirm: inactive

How did O=C(Nc1ccc2c(c1)CCCN2C(=O)c1ccccc1)c1ccccc1 do in these assays?
MEKK2wt PB1 HTS: inactive; MEKK3 PB1 HTS: inactive; MEKK2mut PB1 HTS: inactive

Results for COc1ccc(Nc2cc(C)nc(NCc3ccccc3)n2)cc1 ?
MEKK2wt PB1 HTS: inactive; MEKK3 PB1 HTS: inactive; MEKK2mut PB1 HTS: inactive

How did CCOc1ccccc1N(CC(=O)NC1CCCCC1)S(C)(=O)=O do in these assays?
MEKK2wt PB1 HTS: inactive; ABCG2 inh: inactive; MEKK3 PB1 HTS: 74.0[inhibitor]; ABCB1 block: inactive; MEKK2mut PB1 HTS: inactive; MEKK2wt confirm: inactive; MEKK2mut-MEK5: inactive; MEKK3 confirm: inactive
